Laboratory results taken from PubChem BioAssay AID493176 (Broad Institute, 2011).
Results filed as inconclusive are left out. The source made the active and inactive calls.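 Rule for the calls: active = every replicate test active, with falling luminescence and half-maximal potency within ten times the top tested dose; inconclusive = tests disagree, or partial flat loss or unreliable fit; inactive = all tests inactive, flat or rising signal or weak potency.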

Tested on: not listed separately
Assay: killing of breast cancer stem-like cells, dose response, cell-based, HMLE_shECad, CellTiter-Glo luminescence, dry powder, set 3 (AID 493176)
Details: HMLE_shECad viability, CellTiter-Glo luminescence, 72 h; at 19.5 µM (top of the series)
Procedure, shortened: (§1)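 Material: E-cadherin-knockdown HMLE cells (HMLE_shECad), CSC-like; quantity: 2000 cells per well; medium: serum-free CSC medium; schedule: ≥4 h settling, then ~70-74 h compound treatment at 37 °C; measured by: CellTiter-Glo luminescent signal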

Question: With `O=C(c1ccccc1)c1coc2ccc(O)c(Br)c12` as the compound, how does the activity change, negative = inhibition read?
Answer: Its activity change, negative = inhibition is 1.46% (inactive).

Tested on: HMLE_shECad viability, CellTiter-Glo luminescence, 72 h
Assay: as above
Details: not given
Procedure, shortened: as §1

Question: For `CC(C)(C)c1ccc2c(c1)OC(C(=O)NN=Cc1ccc[nH]1)CO2` (mixture of isomers), which AC50 is on record?
Answer: The AC50 was 2.21 µM.

Question: With `CC(C)CC(=O)NC(NC(=S)Nc1sc2c(c1C#N)CCCC2)C(Cl)(Cl)Cl` (stereo unspecified) as the compound, how does the AC50 read?
Answer: The AC50 was 0.619 µM.

Question: Which AC50 does the source give for `CC(=O)c1cccc(NS(=O)(=O)c2cc(-c3cnc(C4CC4)o3)ccc2C)c1` here?
Answer: Its AC50 is 1.02 µM.

Question: With `C/C(=N\NC(=O)c1cc(-c2cccc([N+](=O)[O-])c2)n[nH]1)c1ccccc1O` as the compound, how does the AC50 read?
Answer: Its AC50 is 8.72 µM.

Question: With `Nc1cc(Cl)ccc1Oc1ccc2ccccc2c1` as the compound, how does the AC50 read?
Answer: Its AC50 is 10.5 µM.

Question: Which AC50 does the source give for `Cc1csc(NC(=O)c2ccc(COc3ccccc3)o2)n1` here?
Answer: The AC50 was 12.3 µM.

Question: For `CN(c1ccccc1)S(=O)(=O)c1ccc(-c2ccccc2)cc1`, which AC50 is on record?
Answer: Its AC50 is 12.7 µM.

Question: With `CC(C)c1ccc(/C=C/C(=O)NC2=NCCS2)cc1` as the compound, how does the AC50 read?
Answer: The AC50 was 7.96 µM.

Question: For `Cc1cc(C)nc(NC(=O)/C=C/c2cccs2)c1`, which AC50 is on record?
Answer: The AC50 was 5.95 µM.

Question: With `Cc1ccc2nc(NC(=O)c3cccc(-c4cc5ccccc5oc4=O)c3)sc2c1` as the compound, how does the AC50 read?
Answer: The AC50 was 5.37 µM.

Question: For `Cc1onc(-c2ccccc2)c1C(=O)Nc1sc2c(c1C#N)CCC(C)C2` (stereo unspecified), which AC50 is on record?
Answer: The AC50 was 7.81 µM.

Question: With `CCN1C(=O)/C(=C\N2CCN(c3cccc(Cl)c3)CC2)SC1=S` as the compound, how does the AC50 read?
Answer: Its AC50 is 4.92 µM.

Question: For `O=C(COc1ccc(Cl)cc1Cl)N/N=C/c1ccc[nH]1`, which AC50 is on record?
Answer: The AC50 was 5.91 µM.

Question: For `O=C(Nc1ccccc1N1CCCC1)c1cccc(-c2cc3ccccc3oc2=O)c1`, which AC50 is on record?
Answer: The AC50 was 10 µM.

Question: Which AC50 does the source give for `CCCCCCc1cc2cc(S(=O)(=O)c3ccc(Cl)cc3)c(=O)oc2cc1O` here?
Answer: The AC50 was 2.2 µM.
